MrgX1 antagonist: human MrgX1 receptor antagonism, primary screen | Q96LB2 | MRGX1-HEK293 calcium flux, Fluo-4, BAM8-22 antagonism; hits give low values | B-score at 10 µM | 310,000 compounds, 1.3% hits | AID 588676;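 active means calcium-response B-score plate-corrected more than 3 library SD below zero, starting fluorescence within 5 deviations, no agonist response on first addition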;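 further: peak minus trough fluorescence over baseline after final BAM8-22 challenge near maximal dose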
Target sequence (Q96LB2 whole entry, looked up): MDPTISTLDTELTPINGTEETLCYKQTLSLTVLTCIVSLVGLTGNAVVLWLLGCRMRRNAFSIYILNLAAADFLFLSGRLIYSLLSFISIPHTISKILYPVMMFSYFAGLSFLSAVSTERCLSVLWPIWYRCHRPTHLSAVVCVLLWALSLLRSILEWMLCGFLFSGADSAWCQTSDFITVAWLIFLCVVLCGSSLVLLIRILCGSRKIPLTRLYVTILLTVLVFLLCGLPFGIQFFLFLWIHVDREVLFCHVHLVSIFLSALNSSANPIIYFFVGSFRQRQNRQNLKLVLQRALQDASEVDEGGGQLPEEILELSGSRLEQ
MrgX1 ag: activates human MrgX1 receptor signaling. 310,000 compounds, 0.44% hits. AID 588627. MrgX1-HEK293 cells, Fluo-4 calcium fluorescence, agonist mode; hits give high values. B-score at 10 µM;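 active means calcium response B-score plate-corrected fluorescence ratio at least 3 library SD, with starting fluorescence B-score inside 5 SD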
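Test system: HEK293 cells stably expressing human MrgX1 receptor; amount: 15,000 cells per well; doses: compound delivered in addition one of three; times: overnight plating before 1 h dye loading; detection: Fluo-4 NW calcium-flux fluorescence, kinetic read; read-out basis: B-scored fluorescence response ratio; controls: positive and negative controls per plate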
RGS4 act: RGS4 potentiation or activation | HEK293 M3R/inducible RGS4, carbachol calcium flux Fluo4; hits give low values | B-score at 10 µM | 310,000 compounds, 0.92% hits | AID 463111;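 active means B-score of the integrated calcium signal more than 4 SD below the library mean, with starting fluorescence not abnormally high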;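 further: negative B-score means reduced calcium response which marks RGS4 activation or potentiation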
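Material: Inducible-RGS4 HEK293 cells carrying M3 receptor; also added: carbachol at ECmax as muscarinic agonist stimulus; incubation: compound preincubation 20 min at room temperature before agonist; signal: Fluo4-AM (2 µM) calcium-flux fluorescence, kinetic read; measure: integrated calcium ratio converted to B score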
RGS4 block: human RGS4 inhibition; HEK293 M3R/RGS4 inducible, Fluo-4 calcium flux; hits give high values; triggered by carbachol at its EC20; B-score at 10 µM; 310,000 compounds, 0.45% hits; AID 463165;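 active means B-score, a plate-corrected calcium signal, over three deviations above library mean, with baseline fluorescence within five deviations of library mean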;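 further: RGS4 expression induced by doxycycline in cells with stable M3 receptor; B-score is computed from the integrated fluorescence ratio over baseline after carbachol; higher B-score means a larger calcium signal and so more RGS4 inhibition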
Target sequence (P49798 whole entry, looked up): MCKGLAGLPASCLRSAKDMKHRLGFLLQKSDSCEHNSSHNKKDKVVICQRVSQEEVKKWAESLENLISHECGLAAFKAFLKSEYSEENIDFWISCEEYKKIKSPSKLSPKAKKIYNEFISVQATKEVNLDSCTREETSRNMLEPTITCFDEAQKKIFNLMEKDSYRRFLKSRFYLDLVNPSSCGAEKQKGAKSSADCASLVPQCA
MrgX1 allo act: human MrgX1 positive allosteric modulation, primary screen | AID 588675 | Q96LB2 | MrgX1-HEK293, Fluo-4 calcium flux, FDSS; hits give high values | 310,000 compounds, 0.63% hits | B-score at 10 µM;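 active means plate-corrected calcium response at least 3 library SD above typical, normal starting fluorescence, not activating the receptor alone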;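 further: compound read alongside a low EC10 to EC30 dose of BAM8-22 agonist; peak minus trough fluorescence over baseline measured at the second addition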
KCC2 mod: modulates chloride dependent transport by human KCC2; Q9H2X9; KCC2 cells, thallium flux FluoZin-2 fluorescence; B-score of Tl+ flux slope (higher = more flux/activation; lower = inhibition) at 10 µM; 190,000 compounds, 2.2% hits; AID 1456;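 active means thallium flux slope and its plate-corrected score both differing from the plate sample mean at a set confidence after two filtering rounds, in either direction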;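 further: slope of fluorescence scaled to starting intensity during 10 to 20 s after thallium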
MrgX1 PAM conf: reconfirmed allosteric activator of human MrgX1 receptor | AID 602413 | MrgX1-HEK293, Fluo-4 calcium fluorescence, FDSS | shares compounds with MrgX1 allo act | 1,200 compounds, 13% hits | activation (ratio percentage), % at 10 µM;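 active means ratio at least 3 SD above the weak peptide control, stable starting fluorescence, no direct agonism earlier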;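 further: compound followed by low BAM8-22 agonist challenge near EC20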
HEK293 Ca flux: MrgX1 antagonist counter-screen hit in parental HEK293 cells; shares compounds with MrgX1 antagonist; Fluo-4 calcium fluorescence, FDSS; fluorescence ratio F(max-min)/F0 at 10 µM; 4,000 compounds, 2% hits;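 active means duplicate-averaged calcium fluorescence ratio at least three times the standard deviation of buffer wells, a nonspecific response in parental cells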
HEK293 Ca counter: activity in parental HEK293 cells without MrgX1; AID 624114; parental HEK293 calcium flux, Fluo-4 fluorescence ratio; hits give high values; 4,000 compounds, 0.4% hits; shares compounds with MrgX1 antagonist; fluorescence ratio F(max-min)/F0 at 10 µM;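 active means calcium fluorescence ratio, averaged over duplicates, at least 3 SD of the buffer-well ratio, meaning a nonspecific response in receptor-free cells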;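 further: untransfected parental HEK293 lacking MrgX1 used as counterscreen for MrgX1 allosteric activators; fluorescence change taken during the second addition on a kinetic imager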
HEK293 Ca cntr2: activity in parental HEK293 cells lacking MrgX1 receptor; shares compounds with MrgX1 antagonist; Fluo-4 calcium fluorescence (FDSS); hits give high values; fluorescence ratio F(max-min)/F0 at 10 µM; 4,000 compounds, 8.7% hits; AID 624115;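 active means calcium fluorescence ratio at least three times the spread of buffer wells, meaning a non-specific response in parental cells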
The depositor's hits bear a star; i = inactive; nt = no result shown. Only some compounds are listed: those with a hit (about 4.7% of all), similar ones and a draw of the others.

SMILES | MrgX1 antagonist | MrgX1 ag | RGS4 act | RGS4 block | MrgX1 allo act | KCC2 mod | MrgX1 PAM conf | HEK293 Ca flux | HEK293 Ca counter | HEK293 Ca cntr2
CN(C)CCNC(=S)Nc1ccccc1Cl | i | i | i | i | i | 0.82 | nt | nt | nt | nt
CCOC(=O)c1sc(NC(=O)c2ccccc2C(=O)O)c(C(=O)OCC)c1C | i | i | i | i | 13* | nt | i | i | i | i
c1ccc2c(CCNc3ncnc4nc[nH]c34)c[nH]c2c1 | i | i | i | i | 7* | -0.76 | 9.4%* | i | i | i
COc1ccc(NC(=O)CN(Cc2ccccc2)S(C)(=O)=O)c(OC)c1 | i | i | i | i | i | 0.024 | nt | nt | nt | nt
CCNc1nc(Oc2ccc(OC)cc2)cc(C(F)(F)F)n1 | i | i | i | i | 10* | -0.041 | i | i | i | i
CSC1=NSC2=NC(=O)/C(=C\c3cccs3)C(=N)N12 | i | i | i | i | 27* | -0.16 | 15%* | i | i | i
CC1CCN(C(=O)c2cc(S(=O)(=O)N3CCCCC3)c[nH]2)CC1 | i | i | i | i | i | nt | nt | nt | nt | nt
O=C1/C(=C\c2ccc(O)c(O)c2)C(c2ccccc2)=NN1c1ccccc1 | nt | nt | i | i | nt | -0.62 | nt | nt | nt | nt
CC(=O)Oc1ccc(C(=O)Nc2ccc(S(=O)(=O)NCC3CCCO3)cc2)cc1 (centres undefined) | i | i | i | i | i | nt | nt | nt | nt | nt
COc1ccc(-c2cc(C(F)(F)F)n3ncc(C(=O)N(C)Cc4ccccc4)c3n2)cc1 | i | i | i | i | 6.9* | -0.79 | i | i | i | i
Cc1nc(-c2cccc(NC(=O)C3CCCCC3)c2)cs1 | i | i | i | i | 17* | -1.3 | i | i | i | i
O=C(CCc1ccccc1)Nc1nc2n(n1)C(c1ccccc1)CC(=O)N2 (centres undefined) | i | i | i | i | 21* | nt | i | i | i | i
CCOc1cc(/C=C2/C(=N)N3C(=NC2=O)SN=C3S(=O)(=O)C(C)C)ccc1OC(=O)c1ccco1 | i | i | i | i | 37* | nt | 41%* | i | i | 48*
COc1ccc(NS(=O)(=O)c2cc(NC(=O)c3cccnc3Cl)ccc2N2CCCC2)cc1 | i | i | i | i | i | nt | nt | nt | nt | nt
O=C(Nc1ccc(S(=O)(=O)Nc2ccccn2)cc1)c1ccc(Cl)cc1Cl | i | i | i | i | i | nt | nt | nt | nt | nt
COc1ccc(C(=O)Nn2c(CC(C)C)nc3cc(Cl)ccc3c2=O)c(OC)c1 | i | i | i | i | i | nt | nt | nt | nt | nt
Cc1ccc(-c2nc3ccc(C(=O)O)cc3nc2-c2ccc(C)cc2)cc1 | i | i | i | i | i | -1.3 | nt | nt | nt | nt
Cc1ccc2nc(-c3cccc(Br)c3)cc(C(=O)NC3=NCCS3)c2c1 | i | i | i | i | 31* | 0.0013 | i | i | i | i
Cc1c(-c2nc(N)nc(Nc3ccccc3)n2)oc2ccccc12 | i | i | i | i | 20* | -0.36 | i | i | i | i
COC(=O)c1ccc(N2C(=O)CC(Sc3n[nH]c(C)n3)C2=O)cc1 (centres undefined) | i | i | i | i | 7.8* | 1.4 | i | i | i | i
CCNc1nc2[nH]c(=O)c3c(c2s1)OC(N)=C(C#N)C3c1ccc(C)cc1 (centres undefined) | i | i | i | i | 16* | nt | i | i | i | 51*
N=c1sccn1CC(=O)N1N=C(c2ccc(Cl)cc2)CC1c1ccco1 (centres undefined) | i | i | i | i | 21* | -0.45 | i | i | i | i
Cc1ccc(NC(=O)CSc2n[nH]c(-c3cccnc3)n2)cc1Cl | i | i | i | i | i | nt | nt | nt | nt | nt
COCCN(C(=S)Nc1cc(C)cc(C)c1)C(C)c1ccco1 (centres undefined) | i | i | i | i | 8.2* | -1.6 | i | i | i | i
Cn1c(CN2CCCC2)nc2cc(NC(=O)c3ccc(Cl)cc3)ccc21 | i | i | i | i | 9* | -0.93 | i | i | i | i
SMILES | MrgX1 antagonist | MrgX1 ag | RGS4 act | RGS4 block | MrgX1 allo act | KCC2 mod | MrgX1 PAM conf | HEK293 Ca flux | HEK293 Ca counter | HEK293 Ca cntr2
CCOC(=O)[C@H]1[C@H]2COc3ccc(Cl)cc3[C@@H]2N2C(=O)c3ccc(Cl)cc3NC(=O)[C@@]12C | i | i | nt | nt | i | nt | nt | nt | nt | nt
COc1cccc(NC(=O)CCC2CCN(C(=O)C3CC=CCC3)CC2)c1 (centres undefined) | i | i | i | i | i | nt | nt | nt | nt | nt
Brc1ccccc1OCCN1CCCC1 | i | i | i | i | i | nt | nt | nt | nt | nt
CCCc1cc(C(N)=O)c(NC(=O)c2ccoc2C)s1 | i | i | i | i | 8.7* | 1.6 | i | i | i | i
COc1ccccc1NC(=O)NNC(=O)c1ccc2c(c1)NC(=O)C(C)(C)O2 | i | i | i | i | 20* | nt | i | i | i | i
NC(=O)CSc1nc(C23CC4CC(CC(C4)C2)C3)nc2ccccc12 | i | i | i | i | 17* | -0.73 | 14%* | i | i | i
COC(=O)c1cc(=O)nc2sc3cc(OC)ccc3n12 | i | i | i | i | i | -1.1 | nt | nt | nt | nt
c1ccc(-c2ccc(CN3C[C@@H]4C(c5ccccc5)C5(c6ccccc6)CC4(C5)[C@H]3c3ccccc3)cc2)cc1 (some centres undefined) | i | i | i | i | i | 0.46 | nt | nt | nt | nt
Nc1ncnc2nc(N3CCN(C(=O)c4ccccc4)CC3)[nH]c12 | i | i | i | i | 17* | 0.17 | i | i | i | i
COc1ccccc1OCCNC(=O)c1ccc2c(c1)CCC2 | i | i | i | i | i | nt | nt | nt | nt | nt
CC(C)NC(=O)COc1coc(CN2CCN(c3ccccc3F)CC2)cc1=O | i | i | i | i | i | nt | nt | nt | nt | nt

Screening data from PubChem.
